Screens deposited in PubChem BioAssay by Sanford-Burnham Center for Chemical Genomics.
mIAP activ = increases mouse intestinal alkaline phosphatase activity | activation factor at 10 µM | muIAP, CDP-Star luminescence, 30 min; stronger effect = higher value; 1 = vehicle-only enzyme signal, 0 = enzyme-free wells | 330,000 tested, 0.24% active;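 active = activation factor of at least 2 at 20 µM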
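Assay system: mouse IAP enzyme; reagent: chemiluminescent substrate CDP-Star; dosing: test compounds delivered from DMSO solution; schedule: 30 min at room temperature; measured by: luminescence from enzymatic CDP-Star hydrolysis; controls: DMSO-only wells and no-enzyme negative control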
hIAP block = blocks human intestinal alkaline phosphatase. inhibition, % at 10 µM. AID 2544. 330,000 tested, 0.12% active. P09923. purified IAP, CDP-Star luminescence, 30 min;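 active = inhibition reaching a set limit with compound at 10 µM in the primary screen, cut at about 35% in these data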;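 note: plate controls were DMSO wells with enzyme for no effect and no-enzyme buffer wells for full effect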
Target sequence (P09923 whole entry, looked up): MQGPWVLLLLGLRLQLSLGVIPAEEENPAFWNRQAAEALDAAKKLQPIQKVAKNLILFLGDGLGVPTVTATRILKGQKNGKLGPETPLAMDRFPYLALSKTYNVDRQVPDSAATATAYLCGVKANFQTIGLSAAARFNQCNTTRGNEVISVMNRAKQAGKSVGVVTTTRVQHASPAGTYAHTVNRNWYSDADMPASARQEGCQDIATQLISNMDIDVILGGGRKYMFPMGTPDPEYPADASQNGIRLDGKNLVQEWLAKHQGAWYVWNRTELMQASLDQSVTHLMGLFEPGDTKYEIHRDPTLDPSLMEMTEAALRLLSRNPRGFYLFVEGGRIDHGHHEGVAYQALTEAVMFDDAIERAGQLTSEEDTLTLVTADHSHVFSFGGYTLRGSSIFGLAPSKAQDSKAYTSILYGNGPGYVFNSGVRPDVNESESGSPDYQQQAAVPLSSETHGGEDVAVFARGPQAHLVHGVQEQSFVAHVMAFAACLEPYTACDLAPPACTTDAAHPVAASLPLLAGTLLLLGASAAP
bIAP activator = increases bovine intestinal alkaline phosphatase activity; purified bovine IAP, CDP-star luminescence, 30 min; stronger effect = higher value; fold of DMSO-control signal, blank-subtracted; activation factor at 20 µM; 200,000 tested, 0.17% active; AID 1016;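 active = activation factor of 2 or more at 20 µM, a signal rise over negative controls twice the positive control's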
mIAP block = mouse IAP inhibition; purified mouse IAP, CDP-Star luminescence, 30 min; 330,000 tested, 0.2% active; inhibition, % at 10 µM; AID 2806;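 active = inhibition of at least 40% at 10 µM in the primary screen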;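 note: plate controls were DMSO with enzyme for no effect and no enzyme wells for full effect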
bIAP inh = intestinal alkaline phosphatase (bovine) inhibition; purified bovine IAP, CDP-star luminescence, 30 min; inhibition, % at 20 µM; 190,000 tested, under 10 active;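 active = over 50% inhibition of intestinal alkaline phosphatase at 20 µM in the single-dose screen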
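Assay system: bovine IAP enzyme; medium: DEA buffer 100 mM, pH 9.8, with MgCl2 1.0 mM, ZnCl2 0.02 mM; doses: 20 µM single dose; incubation: enzyme reaction for 30 min at room temperature; detection: CDP-star luminescence signal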
hIAP activ = increases human intestinal alkaline phosphatase activity; P09923; purified human IAP, CDP-Star luminescence, 30 min; stronger effect = higher value; 1 = vehicle-only enzyme, 0 = enzyme-free background; activation factor at 10 µM; 330,000 tested, 0.16% active; AID 2524;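 active = activation factor of the enzyme at least 2-fold when tested at 20 µM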
The depositor's hits bear a star; . = not tested or not shown. Rows were chosen to be rich in hits. Some 0.79% of all compounds tested hit in one or more screens of this group.

SMILES	mIAP activ	hIAP block	bIAP activator	mIAP block	bIAP inh	hIAP activ
Cn1cnnc1SCC(=O)N1CCC(Cc2ccccc2)CC1	1.2	-14	2.4*	-20	-140	1.1
Cc1ccc(CS(=O)Cc2ccc(C(=O)NCCc3ccccc3)o2)cc1 (stereo unspecified)	0.98	-13	.	2	.	1.1
CCOC(=O)c1c(C)n(-c2ccc(C)cc2)c2ccc(OCC(O)CNCCCO)cc12 (stereo unspecified)	1	-2	2*	0	-99	1
CCOC(=O)N1CCC(NC(=O)c2ccc3c(c2)N(Cc2ccccc2)CCS3)CC1	1.3	4	2.5*	-27	-152	0.96
COc1cccc(NC(=O)C2CC2(c2cccc(OC)c2)c2cccc(OC)c2)c1 (stereo unspecified)	2.2*	6	0.8	-123	23	0.94
Cn1nc(CC(=O)NC2CCCCCCCCCCC2)c2ccccc2c1=O	1.1	18	2.3*	-7	-129	0.82
O=C(Nc1ccccc1)Nc1ccc(Cl)c(S(=O)(=O)N2CCOCC2)c1	2.8*	-5	1	-182	2	1.1
COc1ccc(NC(=O)N/C=C/c2ccc(Cl)cc2)cc1	1.1	-12	1	-9	-3	1.1
O=C(/C=C/c1ccco1)NCc1ccc(F)cc1	1	4	1	0	-5	0.96
O=C(N/N=C/c1ccc(OC(=O)c2ccccc2Cl)cc1)c1ccccn1	1	-20	.	-2	.	1.2
COc1ccc(-n2cc(CNCc3cccnc3)c(-c3cccc(F)c3)n2)cc1	0.98	6	1.1	2	-7	0.94
O=C(Nc1nc(-c2ccccc2)cs1)NC1CCCCC1	2.6*	-5	0.8	-157	17	1
O=C(Cc1ccccc1Cl)Nc1cccc(S(=O)(=O)N2CCCCCC2)c1	2.1*	-7	.	-113	.	1.1
O=C(NCCc1c[nH]c2ccccc12)Nc1cccc2ccccc12	2.3*	2	0.8	-132	22	0.97
O=C(Oc1ccccc1C(=O)N1CCOCC1)c1ccc(F)cc1	1	1	.	0	.	0.99
Cc1cccc(NC(=S)NCC(c2ccccc2)N(C)C)c1 (stereo unspecified)	1.1	-3	0.8	-9	17	1
COc1ccc(NC(=O)Nc2cccc3c2O[C@H](CN(C)Cc2ccc(-c4ccccc4)cc2)[C@@H](C)CN([C@H](C)CO)C3=O)cc1	1.1	4	.	-15	.	0.96
CCN(CC)S(=O)(=O)c1ccc(C)c(NC(=S)NC2CCCCC2)c1	2*	-3	.	-104	.	1
Cc1cccc(NC(=O)[C@H](Cc2ccccc2)NC(=O)OCc2ccccc2)c1	1.6	5	1	-57	0	0.95
Cc1nc2cc(NCc3nc4ccccc4n3Cc3ccccc3)ccc2n1C	1	-16	1.5	-1	-53	1.2
Cc1ccc(C)c(-n2ccnc2SCC(=O)Nc2cccc(S(=O)(=O)NC3=NCCC3)c2)c1	0.88	3	.	12	.	0.97
Cc1ccc(NC(=S)NCC(C)CSc2ccc(Cl)cc2)cc1 (stereo unspecified)	2.7*	-36	0.7	-165	31	1.4
COc1cccc(NC(=O)COC(=O)c2ccc(C)c(S(=O)(=O)N3CCCCC3)c2)c1	1	1	.	-1	.	0.99
NNC(=S)Nc1ccc(S(=O)(=O)N2CCOCC2)cc1	0.93	1	.	7	.	0.99
O=C(Nc1cccc(C(F)(F)F)c1)Nc1ccc(N2CCCC2)c(S(=O)(=O)Nc2ccccc2Cl)c1	2.1*	-12	0.7	-110	30	1.1
Cc1csc(NC(=O)CSc2nncn2C)n1	1.1	-15	1	-8	5	1.1
CCCCc1nc2cc(Cl)ccc2o1	1	1	0.8	-3	16	0.99
